The values that follow come from ChEMBL document CHEMBL3871288, “Marine sponge alkaloids as a source of anti-bacterial adjuvants” (Bioorg Med Chem Lett, 2016).

Assay [1] has as its system Acinetobacter baumannii. The assay is described as follows: Antibiofilm activity against Acinetobacter baumannii ATCC 19606 after 24 hrs by crystal violet staining based assay. Type of assay: functional. Conditions: ATCC 19606, 24 h.
Assay [2] concerns Staphylococcus aureus. The assay is described as follows: Antibiofilm activity against methicillin-resistant Staphylococcus aureus BAA-1685 after 24 hrs by crystal violet staining based assay. The settings on record: BAA-1685, 24 h. It counts as functional.
Assay [3] has as its system Acinetobacter baumannii. Briefly: Antibiofilm activity against Acinetobacter baumannii ATCC 19606 at 50 uM after 24 hrs by crystal violet staining based assay relative to control. The settings on record: ATCC 19606, 24 h. Type of assay: functional.
Assay [4] deals with Staphylococcus aureus. The assay is described as follows: Potentiation of oxacillin-induced antibacterial activity against methicillin-resistant Staphylococcus aureus BAA-1556 assessed as oxacillin MIC at 5 uM measured after 16 to 18 hrs by serial dilution assay (reference value: 32 ug/ml). It counts as functional.
For assay [5], the system named is Acinetobacter baumannii. Briefly: Potentiation of meropenem-induced antibacterial activity against Acinetobacter baumannii AB5075 assessed as meropenem MIC at 10 uM measured after 16 to 18 hrs by serial dilution assay (reference value: 32 ug/ml). Type of assay: functional.
Assay [6] concerns Staphylococcus aureus. Briefly: Potentiation of oxacillin-induced antibacterial activity against methicillin-resistant Staphylococcus aureus BAA-1556 assessed as oxacillin MIC at 10 uM measured after 16 to 18 hrs by serial dilution assay (reference value: 32 ug/ml). It counts as functional.
The subject of assay [7] is Staphylococcus aureus. The assay is described as follows: Potentiation of oxacillin-induced antibacterial activity against methicillin-resistant Staphylococcus aureus BAA-1556 assessed as oxacillin MIC at 25 uM measured after 16 to 18 hrs by serial dilution assay (reference value: 32 ug/ml). It counts as functional.
Assay [8] relates to Staphylococcus aureus. Briefly: Potentiation of oxacillin-induced antibacterial activity against methicillin-resistant Staphylococcus aureus BAA-1556 assessed as oxacillin MIC at 40 uM measured after 16 to 18 hrs by serial dilution assay (reference value: 32 ug/ml). Type of assay: functional.
The subject of assay [9] is Acinetobacter baumannii. The assay is described as follows: Antibiofilm activity against Acinetobacter baumannii ATCC 19606 at 100 uM after 24 hrs by crystal violet staining based assay relative to control. It counts as functional. Conditions: ATCC 19606, 24 h.
In assay [10] the test system is Staphylococcus aureus. Briefly: Potentiation of vancomycin-induced antibacterial activity against vancomycin intermediate Staphylococcus aureus ATCC 700699 assessed as vancomycin MIC at 50 uM measured after 16 to 18 hrs by serial dilution assay (reference value: 8 ug/ml). Type of assay: functional. Conditions: Mu50.
The subject of assay [11] is Pseudomonas aeruginosa. Briefly: Antibiofilm activity against Pseudomonas aeruginosa PA14 after 24 hrs by crystal violet staining based assay. Conditions: PA14, 24 h. It counts as functional.
For assay [12], the system named is Staphylococcus aureus. The assay is described as follows: Ratio of oxacillin MIC for methicillin-resistant Staphylococcus aureus BAA-1556 in presence of test compound to oxacillin MIC for methicillin-resistant Staphylococcus aureus harboring vraR mutant in presence of test compound. It counts as functional.
Assay [13] deals with Staphylococcus aureus. The assay is described as follows: Potentiation of oxacillin-induced antibacterial activity against methicillin-resistant Staphylococcus aureus NE481 assessed as oxacillin MIC at 25 uM measured after 16 to 18 hrs by serial dilution assay (reference value: 1 ug/ml).
Assay [14] concerns Staphylococcus aureus. Briefly: Potentiation of oxacillin-induced antibacterial activity against methicillin-resistant Staphylococcus aureus BAA-1556 assessed as oxacillin MIC at 50 uM measured after 16 to 18 hrs by serial dilution assay (reference value: 32 ug/ml). It counts as functional.
Assay [15] concerns Staphylococcus aureus. The assay is described as follows: Potentiation of vancomycin-induced antibacterial activity against vancomycin intermediate Staphylococcus aureus ATCC 700699 assessed as vancomycin MIC at 25 uM measured after 16 to 18 hrs by serial dilution assay (reference value: 8 ug/ml). Conditions: Mu50. It counts as functional. An outline of the steps:
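Vancomycin MIC was measured against vancomycin-intermediate S. aureus ATCC 700699 with the alkaloid co-dosed at a fixed concentration. Levels used across the series were 25 and 50 µM.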

Assay [16] relates to Staphylococcus aureus. The assay is described as follows: Potentiation of oxacillin-induced antibacterial activity against methicillin-resistant Staphylococcus aureus harboring vraR mutant assessed as oxacillin MIC at 25 uM measured after 16 to 18 hrs by serial dilution assay. Type of assay: functional.

In general, IC50 refers to the concentration at which inhibition is half-maximal. A higher IC50 goes with a need for much substance. Regarding `Nc1ncc([C@@H]2[C@@H](CNC(=O)c3cc(Br)c[nH]3)[C@H](CNC(=O)c3cc(Br)c[nH]3)[C@H]2c2cnc(N)[nH]2)[nH]1`, the values for the IC50 in [1] and in assay [2] were 30.5 µM and 37.6 µM, respectively.
As usually defined, the inhibition is the share of the control response that was lost under treatment. The term MIC denotes the least concentration at which growth counts as inhibited. Turning to `Nc1ncc([C@@H]2[C@@H](CNC(=O)c3cc(Br)c(Br)[nH]3)[C@H](CNC(=O)c3cc(Br)c(Br)[nH]3)[C@H]2c2cnc(N)[nH]2)[nH]1`, the figures for the IC50 in assay [1] and in assay [2] were more than 50 µM and 15.3 µM, respectively. In addition, the inhibition at 50 µM in assay [3] was found to be 48%. Also, the figures for the minimum inhibitory concentration (MIC) in assay [4], in assay [5] and in assay [6] were 8 µg/mL, 8 µg/mL and 2 µg/mL, respectively.
As to `Nc1nc([C@@H]2c3[nH]c(N)nc3C[C@H](CNC(=O)c3cc(Br)c[nH]3)[C@H]2CNC(=O)c2cc(Br)c(Br)[nH]2)c[nH]1` [BROMOAGELIFERIN], the IC50 in assay [1] is 28.3 µM; in [2] it was 10.6 µM. Besides, the results for the MIC in [4], in assay [5] and in [6] were 16 µg/mL, 8 µg/mL and 2 µg/mL, respectively.
In the case of `Nc1ncc(/C=C/CNC(=O)c2cc(Br)c(Br)[nH]2)[nH]1` [OROIDIN], the MIC in [7] was found to be 8 µg/mL; in assay [8] it was 2 µg/mL; in assay [10] it was 2 µg/mL; in assay [13], 0.5 µg/mL; in [14] it was 0.5 µg/mL; in [15], 4 µg/mL. In addition, the minimum inhibitory concentration (MIC) in assay [16] worked out at 2 µg/mL. Also, the inhibition at 100 µM in assay [9] amounted to 29%. In addition, the IC50 is more than 100 µM in [1], 166 µM in assay [11] and 77.3 µM in [2]. In [12], the Ratio amounted to 4.
